Experiments:
Canis familiaris = species on record: Canis familiaris; test: Clearance in dog; format: ADME, organism-based, Canis lupus familiaris; conditions: in vivo
Protein smoothened [1] = biological target: T1, Protein smoothened (Homo sapiens, UniProt Q99835); test: Displacement of BODIPY-cyclopamine from human Smo expressed in HEK293 cells in presence of 20% normal human serum; format: cell-based
Procedure, shortened: (§1)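 Competition binding: displacement of fluorescently labeled bodipy-cyclopamine from recombinant human Smo expressed in HEK-293 cells. Run in 2% fetal calf serum and, separately, in 20% normal human serum. IC50 values are means of at least five experiments.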

[2] = Antiproliferative activity against irradiated Ptch +/- mouse medulloblastoma cells; format: functional; conditions: Medulloblastoma cell, light or radiation study
Procedure, shortened: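 Proliferation of irradiated Ptch +/- mouse medulloblastoma cells, which depend on the Hh pathway; readout reported as CC50.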

Rattus norvegicus = species on record: Rattus norvegicus; test: Clearance in rat; format: ADME, organism-based; conditions: in vivo
[3] = Volume of distribution at steady state in dog; format: ADME, organism-based, Canis lupus familiaris; conditions: in vivo, read-out: Vdss
[4] = Oral bioavailability in dog; format: ADME, organism-based, Canis lupus familiaris; conditions: in vivo
[5] = Oral bioavailability in rat; format: ADME, organism-based; conditions: in vivo
Protein smoothened [6] = biological target: T1, Protein smoothened; test: Displacement of BODIPY-cyclopamine from human Smo expressed in HEK293 cells in presence of 2% fetal calf serum; format: cell-based; procedure, shortened: as §1
[7] = Volume of distribution at steady state in rat; format: ADME, organism-based; conditions: in vivo, read-out: Vdss
[8] = Half life in dog; format: ADME, organism-based, Canis lupus familiaris; conditions: in vivo
[9] = Half life in rat; format: ADME, organism-based; conditions: in vivo
[10] = Plasma protein binding in human assessed as unbound fraction; format: ADME, cell-free
CYP2C9 = CYP2C9 (Homo sapiens, UniProt P11712); test: Inhibition of CYP2C9 at 10 uM; format: ADME
Sequence of CYP2C9 (P11712 whole entry): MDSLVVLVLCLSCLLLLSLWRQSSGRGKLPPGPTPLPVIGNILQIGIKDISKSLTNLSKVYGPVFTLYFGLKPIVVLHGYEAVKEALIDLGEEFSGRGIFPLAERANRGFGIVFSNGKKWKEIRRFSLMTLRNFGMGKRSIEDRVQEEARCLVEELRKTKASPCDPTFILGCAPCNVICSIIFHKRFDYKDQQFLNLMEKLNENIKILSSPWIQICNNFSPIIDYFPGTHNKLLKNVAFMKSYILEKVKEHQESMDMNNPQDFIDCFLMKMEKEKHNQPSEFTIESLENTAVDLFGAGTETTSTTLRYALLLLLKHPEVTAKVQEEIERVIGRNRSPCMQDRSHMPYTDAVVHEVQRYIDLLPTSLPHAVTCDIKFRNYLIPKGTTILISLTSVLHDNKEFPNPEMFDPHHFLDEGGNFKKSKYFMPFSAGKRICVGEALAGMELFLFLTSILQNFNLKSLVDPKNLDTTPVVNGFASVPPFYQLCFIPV

CYP3A4 = CYP3A4 (Homo sapiens, UniProt P08684); test: Inhibition of CYP3A4 at 10 uM; format: ADME
Sequence of CYP3A4 (P08684 whole entry): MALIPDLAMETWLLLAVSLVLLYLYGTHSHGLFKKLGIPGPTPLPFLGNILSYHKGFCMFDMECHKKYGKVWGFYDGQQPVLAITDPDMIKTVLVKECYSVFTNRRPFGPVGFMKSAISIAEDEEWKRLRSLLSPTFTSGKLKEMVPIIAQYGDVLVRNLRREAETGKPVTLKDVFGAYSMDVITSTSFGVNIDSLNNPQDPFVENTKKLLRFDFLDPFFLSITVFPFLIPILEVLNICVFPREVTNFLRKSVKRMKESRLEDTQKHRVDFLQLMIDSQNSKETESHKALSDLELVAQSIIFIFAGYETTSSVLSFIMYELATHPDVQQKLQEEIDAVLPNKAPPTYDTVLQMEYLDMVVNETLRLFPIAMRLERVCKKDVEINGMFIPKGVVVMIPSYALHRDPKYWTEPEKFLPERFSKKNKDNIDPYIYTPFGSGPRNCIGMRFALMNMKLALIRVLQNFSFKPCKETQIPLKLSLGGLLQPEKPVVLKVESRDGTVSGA

T1 sequence (Q99835 whole entry): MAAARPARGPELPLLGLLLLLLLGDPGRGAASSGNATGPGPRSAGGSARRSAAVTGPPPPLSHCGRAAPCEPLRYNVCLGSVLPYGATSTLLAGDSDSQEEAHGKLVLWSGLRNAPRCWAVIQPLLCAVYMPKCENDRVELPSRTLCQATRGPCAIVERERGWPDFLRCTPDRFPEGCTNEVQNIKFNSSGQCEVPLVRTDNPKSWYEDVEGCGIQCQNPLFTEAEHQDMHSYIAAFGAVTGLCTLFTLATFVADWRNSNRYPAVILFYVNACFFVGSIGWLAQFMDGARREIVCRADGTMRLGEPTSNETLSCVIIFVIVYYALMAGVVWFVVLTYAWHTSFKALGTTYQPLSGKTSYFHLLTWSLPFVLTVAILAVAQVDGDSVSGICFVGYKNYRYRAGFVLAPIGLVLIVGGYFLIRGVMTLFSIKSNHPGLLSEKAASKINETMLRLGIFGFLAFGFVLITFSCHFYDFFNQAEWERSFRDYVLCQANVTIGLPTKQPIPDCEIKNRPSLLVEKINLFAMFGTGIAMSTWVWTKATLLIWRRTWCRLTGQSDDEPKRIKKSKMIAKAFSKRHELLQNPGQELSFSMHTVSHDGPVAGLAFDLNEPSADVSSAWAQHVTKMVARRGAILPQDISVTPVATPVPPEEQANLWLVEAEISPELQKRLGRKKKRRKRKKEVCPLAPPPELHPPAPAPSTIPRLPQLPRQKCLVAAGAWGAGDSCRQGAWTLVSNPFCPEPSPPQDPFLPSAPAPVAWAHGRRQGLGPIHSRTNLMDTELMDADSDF

O=C(Nc1cccc(Cl)c1Cl)N1CCN2C(=O)N([C@H]3C[C@@H]3c3ccccc3)C(=O)[C@@H]2C1
clearance (Canis familiaris): 4 mL/min/kg
IC50 (Protein smoothened [1]): 690 nM
CC50 [2]: 12 nM
clearance (Rattus norvegicus): 46 mL/min/kg
Vd [3]: 2.5 L/kg
bioavailability [4]: 97%
bioavailability [5]: 30%
IC50 (Protein smoothened [6]): 230 nM
Vd [7]: 8 L/kg
half-life [8]: 10 h
half-life [9]: 2.2 h

O=C(Nc1ccccc1-c1ccccc1)N1CCN2C(=O)N([C@H]3C[C@@H]3c3ccccc3)C(=O)[C@@H]2C1
fraction unbound [10]: 0.044
inhibition at 10 µM (CYP2C9): 50%
IC50 (Protein smoothened [1]): 70 nM
CC50 [2]: 2 nM
clearance (Rattus norvegicus): 56 mL/min/kg
inhibition at 10 µM (CYP3A4): 50%
IC50 (Protein smoothened [6]): 21 nM
Vd [7]: 8 L/kg
half-life [9]: 2.7 h

— ChEMBL document CHEMBL1811786, “Identification of MK-5710 ((8aS)-8a-methyl-1,3-dioxo-2-[(1S,2R)-2-phenylcyclo- propyl]-N-(1-phenyl-1H-pyrazol-5-yl)hexahydro-imidazo[1,5-a]pyrazine-7(1H)-carboxamide), a potent smoothened antagonist for use in Hedgehog pathway dependent malignancies, part 2” (Bioorg Med Chem Lett, 2011)
